Measured values taken from ChEMBL document CHEMBL1158120, “Cytotoxic oxygenated triterpenoid saponins from Symplocos chinensis” (J Nat Prod, 2006).

Legend:
Type in all cases: functional, cell-based
A549 = assay: Cytotoxicity against human A549 cells by MTT assay
Outline: (§1)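 MTT read-out of tumour-cell viability. IC50 values in µM are reported as means of three independent experiments.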

Bel-7402 = assay: Cytotoxicity against human Bel-7402 cells by MTT assay; outline: as §1
HCT-8 = assay: Cytotoxicity against human HCT8 cells by MTT assay; outline: as §1
A2780 = assay: Cytotoxicity against human A2780 cells by MTT assay; outline: as §1
BGC-823 = assay: Cytotoxicity against human BGC-823 cells by MTT assay; outline: as §1

Row | Structure (SMILES) | IC50 (A549) [nM] | IC50 (Bel-7402) [nM] | IC50 (HCT-8) [nM] | IC50 (A2780) [nM] | IC50 (BGC-823) [nM]
1 | CC(C)=CCC/C(C)=C\C(=O)O[C@H]1[C@H](OC(=O)C(C)C)[C@]2(CO)[C@H](O)[C@H](O)[C@]3(C)C(=CC[C@@H]4[C@@]5(C)CC[C@H](O)C(C)(C)[C@@H]5CC[C@]43C)[C@@H]2CC1(C)C | > 10000 | > 10000 | > 10000 | > 10000 | > 10000
2 | CC(C)=CCC/C(C)=C\C(=O)O[C@H]1CC(C)(C)C[C@H]2C3=CC[C@@H]4[C@@]5(C)CC[C@H](O)C(C)(C)[C@@H]5CC[C@@]4(C)[C@]3(C)[C@@H](O)[C@@H](O)[C@@]12CO | > 10000 | > 10000 | > 10000 | > 10000 | > 10000
3 | CCC(C)C(=O)O[C@H]1[C@H](OC(=O)/C=C(\C)CCC=C(C)C)C(C)(C)C[C@H]2C3=CC[C@@H]4[C@@]5(C)CC[C@H](O[C@@H]6O[C@H](C(=O)O)[C@@H](O)[C@H](O)[C@H]6O[C@@H]6O[C@H](CO)[C@@H](O)[C@H](O)[C@H]6O)C(C)(C)[C@@H]5CC[C@@]4(C)[C@]3(C)[C@@H](O)[C@@H](O)[C@]21CO (some centres undefined) | > 10000 | > 10000 | > 10000 | 1900 | > 10000
4 | CC1(C)C[C@H](O)[C@]2(CO)[C@H](O)[C@H](O)[C@]3(C)C(=CC[C@@H]4[C@@]5(C)CC[C@H](O)C(C)(C)[C@@H]5CC[C@]43C)[C@@H]2C1 | > 10000 | > 10000 | > 10000 | > 10000 | > 10000
5 | COc1cccc2c1C(=O)c1c(O)c3c(c(O)c1C2=O)C[C@@](O)(C(=O)CO)C[C@@H]3O[C@H]1C[C@H](N)[C@H](O)[C@H](C)O1 [DOXORUBICIN] |  | 1000 | 800 | 100 | 1000
6 | CC1(C)C[C@H]2C3=CC[C@@H]4[C@@]5(C)CC[C@H](O)C(C)(C)[C@@H]5CC[C@@]4(C)[C@]3(C)[C@@H](O)[C@@H](O)[C@@]2(CO)[C@@H](O)[C@@H]1O [R1-barrigenol] | > 10000 | > 10000 | > 10000 | > 10000 | > 10000
7 | CCCCOC(=O)[C@H]1O[C@@H](O[C@H]2CC[C@]3(C)[C@H]4CC=C5[C@@H]6CC(C)(C)[C@@H](OC(=O)/C=C(/C)CCC=C(C)C)[C@H](OC(=O)C(C)CC)[C@]6(CO)[C@H](O)[C@H](O)[C@@]5(C)[C@]4(C)CC[C@H]3C2(C)C)[C@H](O[C@@H]2O[C@H](CO)[C@@H](O)[C@H](O)[C@H]2O)[C@@H](O)[C@@H]1O[C@@H]1O[C@@H](CO)[C@H](O)[C@H]1O (some centres undefined) [SYMPLOCOSOSIDE C] | > 10000 | 1500 | 2900 | 1300 | 4300
8 | CCCCOC(=O)[C@H]1O[C@@H](O[C@H]2CC[C@]3(C)[C@H]4CC=C5[C@@H]6CC(C)(C)[C@@H](OC(=O)/C=C(\C)CCC=C(C)C)[C@H](OC(=O)C(C)CC)[C@]6(CO)[C@H](O)[C@H](O)[C@@]5(C)[C@]4(C)CC[C@H]3C2(C)C)[C@H](O[C@@H]2O[C@H](CO)[C@@H](O)[C@H](O)[C@H]2O)[C@@H](O)[C@@H]1O[C@@H]1O[C@@H](CO)[C@H](O)[C@H]1O (some centres undefined) [SYMPLOCOSOSIDE D] | > 10000 | 1890 | > 10000 | 1740 | > 10000
9 | CCCCOC(=O)[C@H]1O[C@@H](O[C@H]2CC[C@]3(C)[C@H]4CC=C5[C@@H]6CC(C)(C)[C@@H](OC(=O)/C=C/c7ccccc7)[C@H](OC(=O)C(C)CC)[C@]6(CO)[C@H](O)[C@H](O)[C@@]5(C)[C@]4(C)CC[C@H]3C2(C)C)[C@H](O[C@@H]2O[C@H](CO)[C@@H](O)[C@H](O)[C@H]2O)[C@@H](O)[C@@H]1O[C@@H]1O[C@@H](CO)[C@H](O)[C@H]1O (some centres undefined) [SYMPLOCOSOSIDE E] | > 10000 | 1700 | > 10000 | 1700 | > 10000
10 | CCCCOC(=O)[C@H]1O[C@@H](O[C@H]2CC[C@]3(C)[C@H]4CC=C5[C@@H]6CC(C)(C)C[C@H](OC(=O)/C=C(/C)CCC=C(C)C)[C@]6(CO)[C@H](O)[C@H](O)[C@@]5(C)[C@]4(C)CC[C@H]3C2(C)C)[C@H](O[C@@H]2O[C@H](CO)[C@@H](O)[C@H](O)[C@H]2O)[C@@H](O)[C@@H]1O[C@@H]1O[C@@H](CO)[C@H](O)[C@H]1O [SYMPLOCOSOSIDE F] | > 10000 | > 10000 | 4000 | > 10000 | > 10000
11 | CCC(C)C(=O)O[C@H]1[C@H](OC(=O)/C=C(/C)CCC=C(C)C)C(C)(C)C[C@H]2C3=CC[C@@H]4[C@@]5(C)CC[C@H](O[C@@H]6O[C@H](C(=O)O)[C@@H](O[C@@H]7O[C@@H](CO)[C@H](O)[C@H]7O)[C@H](OC(C)=O)[C@H]6O[C@@H]6O[C@H](CO)[C@@H](O)[C@H](O)[C@H]6O)C(C)(C)[C@@H]5CC[C@@]4(C)[C@]3(C)[C@@H](O)[C@@H](O)[C@]21CO (some centres undefined) [SYMPLOCOSOSIDE G] | 2100 | 1800 | 2000 | 1400 | 1900
12 | CCC(C)C(=O)O[C@H]1[C@H](OC(=O)/C=C(\C)CCC=C(C)C)C(C)(C)C[C@H]2C3=CC[C@@H]4[C@@]5(C)CC[C@H](O[C@@H]6O[C@H](C(=O)O)[C@@H](O[C@@H]7O[C@@H](CO)[C@H](O)[C@H]7O)[C@H](OC(C)=O)[C@H]6O[C@@H]6O[C@H](CO)[C@@H](O)[C@H](O)[C@H]6O)C(C)(C)[C@@H]5CC[C@@]4(C)[C@]3(C)[C@@H](O)[C@@H](O)[C@]21CO (some centres undefined) [SYMPLOCOSOSIDE H] | 2700 | 2600 | 2100 | 1400 | 2500
13 | CCC(C)C(=O)O[C@H]1[C@H](OC(=O)/C=C(/C)CCC=C(C)C)C(C)(C)C[C@H]2C3=CC[C@@H]4[C@@]5(C)CC[C@H](O[C@@H]6O[C@H](C(=O)OC)[C@@H](O[C@@H]7O[C@@H](CO)[C@H](O)[C@H]7O)[C@H](OC(C)=O)[C@H]6O[C@@H]6O[C@H](CO)[C@@H](O)[C@H](O)[C@H]6O)C(C)(C)[C@@H]5CC[C@@]4(C)[C@]3(C)[C@@H](O)[C@@H](O)[C@]21CO (some centres undefined) [SYMPLOCOSOSIDE I] | > 10000 | 2700 | 1700 | 3200 | > 10000
14 | CC(=O)O[C@@H]1[C@@H](O[C@@H]2O[C@H](CO)[C@@H](O)[C@H](O)[C@H]2O)[C@H](O[C@H]2CC[C@]3(C)[C@H]4CC=C5[C@@H]6CC(C)(C)[C@@H](OC(=O)/C=C(/C)CCC=C(C)C)[C@H](OC(=O)c7ccccc7)[C@]6(CO)[C@H](O)[C@H](O)[C@@]5(C)[C@]4(C)CC[C@H]3C2(C)C)O[C@H](C(=O)O)[C@H]1O[C@@H]1O[C@@H](CO)[C@H](O)[C@H]1O [SYMPLOCOSOSIDE J] | 3000 | 1700 | 2100 | 1400 | 1800
